Results as given in ChEMBL document CHEMBL3414481, “Discovery of highly selective brain-penetrant vasopressin 1a antagonists for the potential treatment of autism via a chemogenomic and scaffold hopping approach” (J Med Chem, 2015).
pKi: −log10 of the molar value. Values after ≈ are worked out from the molar mass of the structure shown.

Columns and labels:
[1] = target: T1, Vasopressin V1a receptor (Homo sapiens, UniProt P37288); assay: Displacement of [3H]-vasopressin from human vasopressin 1a receptor expressed in HEK293 cell membranes after 1 hr by scintillation proximity assay; details: for pKi: read-out: Ki
Outline: (§1)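 Radioligand competition binding; affinity reported as Ki.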
Target sequence in this assay (P37288 whole entry): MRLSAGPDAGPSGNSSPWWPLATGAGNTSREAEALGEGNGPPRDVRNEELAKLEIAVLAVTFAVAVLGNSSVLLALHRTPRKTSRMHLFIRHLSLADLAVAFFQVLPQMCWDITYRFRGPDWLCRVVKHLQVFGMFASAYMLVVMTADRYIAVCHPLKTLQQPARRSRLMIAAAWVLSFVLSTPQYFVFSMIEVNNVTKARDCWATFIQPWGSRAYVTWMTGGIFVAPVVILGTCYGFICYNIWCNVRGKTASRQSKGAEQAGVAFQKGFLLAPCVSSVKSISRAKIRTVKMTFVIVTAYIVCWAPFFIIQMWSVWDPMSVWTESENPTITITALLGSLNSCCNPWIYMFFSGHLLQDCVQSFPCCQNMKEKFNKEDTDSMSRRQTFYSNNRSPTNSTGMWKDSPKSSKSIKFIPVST

[2] = target: T1, Vasopressin V1a receptor; assay: Antagonist activity at human vasopressin 1a receptor expressed in CHO cells assessed as inhibition of vasopressin-induced calcium flux preincubated for 20 mins followed by vasopressin induction measured for 5 mins by FLIPR assay; format: functional, cell-based
Outline: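 Functional antagonist calcium-flux read-out; value reported as apparent affinity (Kb).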
Target sequence in this assay (P37288 whole entry, looked up): as the sequence (P37288 whole entry) above

[3] = target: Vasopressin V1a receptor (Mus musculus, UniProt Q62463); assay: Displacement of [3H]-vasopressin from mouse vasopressin 1a receptor expressed in HEK293 cell membranes after 1 hr by scintillation proximity assay; details: for pKi: read-out: Ki; for Ki: hek293; outline: as §1
[4] = organism: Homo sapiens; assay: Selectivity ratio of Ki for human vasopressin V2 receptor to Ki for human vasopressin 1a receptor
Outline: (§2)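 Ratio of the Ki at hV2 or hOTR to the hV1a Ki. Each Ki came from a radioligand competition binding assay.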

[5] = organism: Homo sapiens; assay: Selectivity ratio of Ki for human oxytocin receptor to Ki for human vasopressin 1a receptor; outline: as §2
[6] = Solubility of the compound in phosphate buffer at pH 6.5 incubated for 1 hr with stirring followed by 2 hrs of shaking by Lysa assay; format: physicochemical
[7] = Activity at human P-gp assessed as drug transport; format: ADME
[8] = Ratio of drug level in brain to plasma in mouse at 10 mg/kg, po; format: ADME, organism-based; design: dose 10 mg/kg, route oral; details: read-out: BPR
[9] = Volume of distribution at steady state in mouse at 2 mg/kg, iv; format: ADME, organism-based; design: dose 2 mg/kg, route intravenous; details: in vivo, read-out: Vdss
[10] = Clearance in mouse at 2 mg/kg, iv; format: ADME, organism-based; design: dose 2 mg/kg, route intravenous; details: in vivo
[11] = tested on: Mus musculus; assay: Inhibition of arginine vasopressin-induced scratching in ip dosed NMRI mouse administered 30 mins prior to arginine vasopressin challenge measured for 5 mins; format: functional, organism-based
Outline: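 Mice received the compound i.p. at 0.3, 1, 3, 10 or 30 mg/kg or vehicle before centrally given AVP. AVP-induced scratching was scored and expressed as % of maximal response.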

[12] = target: T2, Vasopressin V1b receptor (Homo sapiens, UniProt P47901); assay: Displacement of [3H]-vasopressin from human vasopressin 1b receptor after 1 hr by scintillation proximity assay
T2 sequence (P47901 whole entry): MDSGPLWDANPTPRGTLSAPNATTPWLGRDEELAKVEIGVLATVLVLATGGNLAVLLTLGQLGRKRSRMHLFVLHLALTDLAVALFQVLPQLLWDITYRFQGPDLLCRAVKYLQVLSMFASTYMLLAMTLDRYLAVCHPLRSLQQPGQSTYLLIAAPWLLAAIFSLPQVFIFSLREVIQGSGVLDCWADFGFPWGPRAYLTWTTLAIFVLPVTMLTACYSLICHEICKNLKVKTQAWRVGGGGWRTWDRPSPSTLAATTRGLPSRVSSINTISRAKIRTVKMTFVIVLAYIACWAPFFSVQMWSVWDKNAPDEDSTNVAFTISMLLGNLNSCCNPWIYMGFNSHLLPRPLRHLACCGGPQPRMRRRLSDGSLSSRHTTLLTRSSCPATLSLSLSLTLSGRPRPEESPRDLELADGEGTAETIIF

[13] = target: Vasopressin V2 receptor (Homo sapiens, UniProt P30518); assay: Displacement of [3H]-vasopressin from human vasopressin V2 receptor expressed in HEK293 cell membranes after 1 hr by scintillation proximity assay
[14] = target: T3, Oxytocin receptor (Homo sapiens, UniProt P30559); assay: Displacement of [3H]-oxytocin from human oxytocin receptor expressed in HEK cell membranes after 1 hr by scintillation proximity assay; design: species or system HEK293
T3 sequence (P30559 whole entry): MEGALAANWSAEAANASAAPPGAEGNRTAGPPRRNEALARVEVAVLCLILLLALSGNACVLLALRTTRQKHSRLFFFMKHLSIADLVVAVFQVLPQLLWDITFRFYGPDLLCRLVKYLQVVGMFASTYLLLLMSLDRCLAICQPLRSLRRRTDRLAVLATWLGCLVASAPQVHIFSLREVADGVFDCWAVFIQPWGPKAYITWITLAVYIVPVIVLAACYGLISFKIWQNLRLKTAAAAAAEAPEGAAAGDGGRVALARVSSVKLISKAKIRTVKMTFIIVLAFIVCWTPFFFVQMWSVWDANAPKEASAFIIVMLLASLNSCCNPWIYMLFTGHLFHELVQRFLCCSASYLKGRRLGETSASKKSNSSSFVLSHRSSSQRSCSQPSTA

[15] = Octanol-buffer partition co-efficient, log D of the compound after 24 hrs by high-throughput shake-flask method; format: physicochemical
[16] = tested on: Mus musculus; assay: Inhibition of arginine vasopressin-induced scratching in icv dosed NMRI mouse administered 5 mins prior to arginine vasopressin challenge measured for 5 mins; format: functional, organism-based
Outline: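 Mice received the compound i.c.v. at three doses or vehicle before centrally given AVP. AVP-induced scratching was scored and expressed as % of maximal response.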

Vasopressin V1a receptor (Mus musculus, UniProt Q62463), sequence (Q62463 whole entry): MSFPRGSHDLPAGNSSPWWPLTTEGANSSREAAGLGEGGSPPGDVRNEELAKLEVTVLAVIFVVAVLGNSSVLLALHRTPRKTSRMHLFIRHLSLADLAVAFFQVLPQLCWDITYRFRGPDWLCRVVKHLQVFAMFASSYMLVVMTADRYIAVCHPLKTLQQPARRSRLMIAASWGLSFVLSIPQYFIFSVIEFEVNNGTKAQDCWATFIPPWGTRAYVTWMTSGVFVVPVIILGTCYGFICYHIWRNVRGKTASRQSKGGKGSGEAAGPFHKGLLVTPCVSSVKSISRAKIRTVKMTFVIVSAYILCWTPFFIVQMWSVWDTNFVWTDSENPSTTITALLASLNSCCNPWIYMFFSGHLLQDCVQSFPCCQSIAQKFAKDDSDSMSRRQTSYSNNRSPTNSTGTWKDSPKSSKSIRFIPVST
Vasopressin V2 receptor, sequence (P30518 whole entry): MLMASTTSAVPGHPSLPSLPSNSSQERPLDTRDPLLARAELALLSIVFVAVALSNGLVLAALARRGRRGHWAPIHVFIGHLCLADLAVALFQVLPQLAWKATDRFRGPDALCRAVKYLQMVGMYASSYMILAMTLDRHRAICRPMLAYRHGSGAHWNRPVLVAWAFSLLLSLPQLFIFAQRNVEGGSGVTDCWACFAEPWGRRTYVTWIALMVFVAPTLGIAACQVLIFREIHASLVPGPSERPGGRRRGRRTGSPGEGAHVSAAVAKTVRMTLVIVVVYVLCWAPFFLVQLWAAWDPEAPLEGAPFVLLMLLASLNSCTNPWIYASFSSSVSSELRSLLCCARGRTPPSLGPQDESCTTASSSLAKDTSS

SMILES	pKi [1]	Kb [2] [nM]	pKi [3]	solubility at 3 h [6] [µg/mL]	other results
O=C(c1c[nH]c2cc(Cl)ccc12)N1CCC2(CC1)OCc1ncccc12	7.41	7.8	5.32	–	–
CN(C)CCNC(=O)Cn1cc(C(=O)N2CCC3(CC2)OCc2ccccc23)c2ccc(Cl)cc21	8.70	0.7	6.75	> 650	Ratio Ki [4]: 11800; Ratio Ki [5]: 5690; Activity [7]: Active; Kp [8]: 0.1; Vd [9]: 4.9 L/kg; clearance [10]: 14 mL/min/kg; inhibition [11]: Dose-dependent effect
COc1ccccc1C(=O)N1CCC(O)(Cc2ccccc2)CC1	–	–	–	–	Ki ([1]; hek293): Not Active
CN1CCC(n2cc(C(=O)N3CCC4(CC3)OCc3ccccc34)c3ccc(Cl)cc32)CC1	8.40	3.3	7.96	12 (≈ 25.9 µM)	Ratio Ki [4]: > 6750; Ratio Ki [5]: 1200; Activity [7]: Not Active; Kp [8]: 1; Vd [9]: 7.2 L/kg; clearance [10]: 52 mL/min/kg
O=C(c1c[nH]c2cc(Cl)ccc12)N1CCC2(CC1)OCc1ccncc12	8.05	4.2	5.53	–	–
O=C(c1c[nH]c2cc(Cl)ccc12)N1CCC(n2c(=O)[nH]c3ccccc32)CC1	8.10	14	5.62	–	–
CCOc1ccc2ccccc2c1C(=O)N1CCC(O)(Cc2ccccc2)CC1	5.55	–	–	–	pKi ([12]; read-out: Ki): 4.92
CN(C)C(=O)Cn1cc(C(=O)N2CCC3(CC2)OCc2ccccc23)c2ccc(Cl)cc21	–	0.1	7.85	56 (≈ 124 µM)	Activity [7]: Active; Kp [8]: 0.05; Vd [9]: 1.2 L/kg; clearance [10]: 40 mL/min/kg
O=C(c1c[nH]c2cc(Cl)ccc12)N1CCC2(CC1)COc1ccccc12	7.80	72	–	–	Ki [3]: Not Active
O=C1OC2(CCN(C(=O)c3c[nH]c4cc(Cl)ccc34)CC2)c2ccccc21	8.30	5	–	–	Ki [3]: Not Active
O=C(c1c[nH]c2cc(Cl)ccc12)N1CCC2(CC1)OCc1cccnc12	8.30	1.8	5.99	–	–
Cc1c(C(=O)N2CCC(O)(Cc3ccccc3)CC2)c2ccccc2n1C(=O)c1ccccc1	5.41	–	–	–	–
Cc1c(C(=O)N2CCC3(CC2)OCc2ccccc23)c2ccccc2n1Cc1ccccc1	8.70	3.6	6.68	< 1	pKi [13]: 5.03; Ki ([14]; hek293): Not Active; logD at 24 h [15]: > 3
CN(C)CCn1cc(C(=O)N2CCC3(CC2)OCc2ccccc23)c2ccc(Cl)cc21 [RO-5028442]	–	2.6	7.41	205 (≈ 468 µM)	Ratio Ki [4]: > 30000; Ratio Ki [5]: 9890; Activity [7]: Not Active; Kp [8]: 1.4; Vd [9]: 5.8 L/kg; clearance [10]: 91 mL/min/kg
O=C(c1c[nH]c2cc(Cl)ccc12)N1CCN(c2ccccc2Cl)CC1	6.93	193	5.71	–	–
CCOc1ccc2ccccc2c1C(=O)N1CCC2(CC1)OCc1ccccc12	7.09	–	–	–	Ki [12]: Not Active
O=C(c1cccc2ccccc12)N1CCC(O)(Cc2ccccc2)CC1	5.18	–	–	–	–
O=C(c1c[nH]c2cc(Cl)ccc12)N1CCC2(CC1)CNc1ccccc12	–	20	5.23	–	–
Cc1c(C(=O)N2CCC(O)(Cc3ccccc3)CC2)c2ccccc2n1S(=O)(=O)c1ccccc1	5.30	–	–	–	–
O=C(c1c[nH]c2cc(Cl)ccc12)N1CCC2(CC1)c1ccccc1CS2(=O)=O	7.62	11	5.23	–	–
CN1CCC[C@H]1Cn1cc(C(=O)N2CCC3(CC2)OCc2ccccc23)c2ccc(Cl)cc21	9.00	0.5	7.89	140 (≈ 302 µM)	Ratio Ki [4]: 6070; Ratio Ki [5]: 1980; Activity [7]: Not Active; Kp [8]: 2; Vd [9]: 2.6 L/kg; clearance [10]: 67 mL/min/kg
O=C(c1c[nH]c2ccccc12)N1CCC2(CC1)OCc1ccccc12	7.49	–	5.18	17 (≈ 51.1 µM)	logD at 24 h [15]: > 3
O=C(c1cn(C[C@@H]2CCCN2)c2cc(Cl)ccc12)N1CCC2(CC1)OCc1ccccc12	8.85	1.4	6.90	108 (≈ 240 µM)	Ratio Ki [4]: > 19300; Ratio Ki [5]: 1510; Activity [7]: Active; Kp [8]: 0.05; Vd [9]: 6.8 L/kg; clearance [10]: 32 mL/min/kg
CN1CCN(C(=O)Cn2cc(C(=O)N3CCC4(CC3)OCc3ccccc34)c3ccc(Cl)cc32)CC1	9.00	0.2	7.39	193 (≈ 381 µM)	Ratio Ki [4]: > 60000; Ratio Ki [5]: 9160; Kp [8]: 0.07; Vd [9]: 1.5 L/kg; clearance [10]: 39 mL/min/kg; inhibition [16]: Dose-dependent effect
Cc1c(C(=O)N2CCC(O)(Cc3ccccc3)CC2)c2ccccc2n1Cc1ccccc1	6.53	–	–	–	–
O=C(c1c[nH]c2cc(Cl)ccc12)N1CCC(c2ccccc2)CC1	7.64	43	5.83	–	–
O=C1Nc2ccccc2C2(CCN(C(=O)c3c[nH]c4cc(Cl)ccc34)CC2)O1	–	38	–	–	Ki [3]: Not Active
O=C(c1c[nH]c2cc(Cl)ccc12)N1CCC2(CC1)OCc1ccccc12	8.40	2.9	5.99	4 (≈ 10.9 µM)	pKi [13]: < 4.57; pKi ([14]; read-out: Ki): 5.12; Ratio Ki [4]: > 6750; Ratio Ki [5]: 1880; Activity [7]: Not Active; logD at 24 h [15]: 3.7
